Screening results as filed in PubChem.
NR2F2 inh: NR2F2 transcriptional activity inhibitors, primary screen, cell-based, luciferase reporter, HEK293T, luminescence | inhibition, % at 8.6 µM | 370,000 compounds, 0.7% hits | COUP transcription factor 2 (Homo sapiens), P24468 | HEK293T NGFI-A luciferase reporter;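 active = inhibition above a per-plate cutoff, mean inhibition of test wells between control levels plus 3 SD, cut at about 38% in these data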;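 also: cells cotransfected with COUP-TFII expression vector driving the NGFI-A reporter; 0% = median of COUP-TF2 test wells and 100% = reporter-only cells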
NR2E3 ag-1: NR2E3 agonists in two-hybrid cells, primary screen, cell-based, luminescence, CHO-S, Gal4-NCOR/VP16-NR2E3 | Photoreceptor-specific nuclear receptor (Homo sapiens), Q9Y5X4 | 360,000 compounds, 0.35% hits | AID 602229, 2012 | luciferase | inhibition of corepressor binding, % at 3.98 µM;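 active = inhibition above the mean of all tested compounds plus 3 SD, cut at about 70% in these data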;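 also: 0% = DMSO with NR2E3 transfected cells and 100% = cells lacking NR2E3 construct; higher means lower luciferase signal from less NR2E3 corepressor binding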
Target sequence (Q9Y5X4 whole entry, looked up, the tested form may be a part): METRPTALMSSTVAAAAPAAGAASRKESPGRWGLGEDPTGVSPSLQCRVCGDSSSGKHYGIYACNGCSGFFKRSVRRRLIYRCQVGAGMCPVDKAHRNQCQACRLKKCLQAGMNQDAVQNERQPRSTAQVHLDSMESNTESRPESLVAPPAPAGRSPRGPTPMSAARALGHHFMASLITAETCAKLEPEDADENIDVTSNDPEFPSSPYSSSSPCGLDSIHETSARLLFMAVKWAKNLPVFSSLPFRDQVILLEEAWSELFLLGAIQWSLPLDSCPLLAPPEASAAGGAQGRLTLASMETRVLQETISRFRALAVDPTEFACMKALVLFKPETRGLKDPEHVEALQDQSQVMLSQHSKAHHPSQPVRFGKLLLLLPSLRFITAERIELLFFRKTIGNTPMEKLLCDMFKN
CHT allo act: CHT positive allosteric modulators, primary screen, cell-based, membrane potential dye, choline EC20. CHT-expressing cells; active compounds read high; LV-AA mutant CHT in HEK293 cells. High affinity choline transporter 1 (Homo sapiens), Q9GZV3. 310,000 compounds, 0.49% hits. B-score at 10 µM;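 active = initial fluorescence not abnormally high and integrated response B-score, plate-corrected, over 3 SD above library mean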
CHT block: inhibitors of human choline transporter CHT; High affinity choline transporter 1 (Homo sapiens), Q9GZV3; CHT-expressing cells, membrane potential dye, choline response; active compounds read low; B-score at 10 µM; 310,000 compounds, 0.86% hits; AID 488975, 2010;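 active = B-score over 3 SD under the library average, and starting fluorescence ratio not unusually high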;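 also: choline stimulus applied at its EC90 after an EC20 pre-addition; B-score computed on integrated fluorescence ratio after choline addition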
NR2E3 ag-2: inhibitors of NR2E3-RetCOR corepressor binding, primary screen, NR2E3 agonist project, biochemical, TR-FRET, GST-NR2E3, biotin-RetCOR. Photoreceptor-specific nuclear receptor (Homo sapiens), Q9Y5X4. 1536-well. inhibition of corepressor binding, % at 4.78 µM. 320,000 compounds, 0.12% hits. AID 2300, 2010;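 active = percent inhibition above the cutoff of mean plus 3 SD of all tested compounds, set per screening campaign, cut at about 20% in these data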;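 also: 0% = DMSO wells and 100% = biotin wells as full block of FRET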
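Test system – NR2E3–RetCOR corepressor complex · Quantity – NR2E3 fusion 1.35 nM · Buffer or medium – Tris pH 7.5 · Incubation – Compound–protein incubation for 5 h at 4 °C · Technique – TR-FRET, Eu(K)-anti-GST donor, streptavidin-D2 acceptor, ex 340, em 617/671 nm · Evaluation – percent inhibition of 671/617 nm emission ratio versus biotin and DMSO controls · Plate – 1536-well format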
GalR3 antag: GalR3 antagonists in HEK293 cells, primary screen, cell-based, fluorescence readout; Galanin receptor type 3 (Homo sapiens), O60755; AID 651719, 2012; HEK293 GalR3-CNG cAMP membrane potential fluorescence; galR3 body fused to GalR1 C-terminus; 360,000 compounds, 0.44% hits; inhibition, % at 3 µM;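 active = inhibition above the screen-wide average plus 3 SD, cut at about 13% in these data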;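 also: forskolin and galanin both at EC90 stimulate the cells; cAMP rise reported by CNG channel membrane potential dye signal; 0% = forskolin plus galanin with DMSO and 100% = forskolin alone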
Target sequence (O60755 1-299 limits assumed): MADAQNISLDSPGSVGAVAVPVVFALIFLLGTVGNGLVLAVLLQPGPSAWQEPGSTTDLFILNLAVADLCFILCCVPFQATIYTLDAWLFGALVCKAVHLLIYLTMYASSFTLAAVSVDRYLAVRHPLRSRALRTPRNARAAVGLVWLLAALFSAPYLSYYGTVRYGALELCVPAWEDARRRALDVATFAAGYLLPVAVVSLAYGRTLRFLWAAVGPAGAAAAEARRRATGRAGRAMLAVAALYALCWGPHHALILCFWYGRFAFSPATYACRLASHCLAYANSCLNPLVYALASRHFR
NR2E3 ag confirm: NR2E3 agonist confirmation in cells, cell-based, luminescence, CHO-S two-hybrid | 2,300 compounds, 51% hits | shares compounds with NR2E3 ag-1 | CHO-S mammalian two-hybrid NR2E3-NCOR, luciferase luminescence | inhibition, % at 3.98 µM;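 active = average inhibition above a cutoff equal to the mean inhibition of all tested compounds plus one SD, cut at about 70% in these data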;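 also: 0% = DMSO in NR2E3 cells and 100% = DMSO in cells lacking NR2E3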
GAL4-VP16 luc: GAL4-VP16 reporter modulators, confirmation, counter-screen for NR2E3 agonist project, cell-based, luminescence, CHO-S, high throughput | shares compounds with NR2E3 ag-1 | inhibition, % at 3.98 µM | CHO-S GAL4-VP16 luciferase reporter | 2,300 compounds, 29% hits | AID 624379, 2012;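 active = mean inhibition above a cutoff equal to the average over all tested compounds plus one standard deviation, cut at about 70% in these data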;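 also: luciferase from a UAS reporter driven by GAL4-VP16 transactivation; 0% = DMSO with VP16-transfected cells and 100% = DMSO with cells lacking VP16; higher means less reporter light so more repression of VP16 activity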
Numbers without * were called inactive; i = inactive; x = no result given. Sampled rows, rich in hits. Any-hit rate of the full collection: about 2.3%.

SMILES	NR2F2 inh	NR2E3 ag-1	CHT allo act	CHT block	NR2E3 ag-2	GalR3 antag	NR2E3 ag confirm	GAL4-VP16 luc
CCCC/C=C1/[C@H](c2ccc(Cl)cc2)N(Cc2ccc3c(c2)OCO3)C2=N[C@H](c3ccccc3)CC(=O)N21	2	x	x	x	x	x	x	x
CCCCCCCCN1C(=O)[C@@H](CC(=O)NCCCOC)C[C@@]2(C(=O)OC)C1=C[C@H](C(C)C)O[C@@H]2C1CC1	-6	x	x	x	x	x	x	x
CN1CCN(C(=O)c2cccc(-c3cnc4cnc(-c5ccccc5Oc5ccccc5)cn34)c2)CC1	-24	49	x	x	x	-10	70*	20
COc1ccc(NS(=O)(=O)c2ccc3oc(SCc4ccc(F)cc4)nc3c2)cc1	37	53	i	i	1	-3	85*	69
Cc1cc(C)n2c(Nc3ccc4c(c3)OCCO4)c(-c3ccc(F)cc3)nc2n1	-51	-44	x	x	x	-2	x	x
CC(C)(C)C(=O)N1CCN(c2ncccc2C(F)(F)F)CC1	5	-6	i	i	3	-4	x	x
O=C(NCc1ccncc1)c1cccc(S(=O)(=O)N2CCc3ccccc32)c1	31	53	x	x	0	-2	34	36
O=Cc1ccc(O)c2ncccc12	x	69	x	x	x	x	-6	-1
Cc1cccc(C2(c3cccc(C)c3)CC2C(=O)Nc2ccc([N+](=O)[O-])cc2O)c1 (stereo not given)	12	86*	i	i	-4	-4	74*	67
Cc1sc2ncnc(SCC(=O)N3CCC(c4noc5ccc(F)cc45)CC3)c2c1C	17	7	i	i	-1	-3	x	x
COc1ccc(OC)c(S(=O)(=O)N2CCN(c3ccccn3)CC2)c1	12	-15	i	i	-1	-2	x	x
Cc1nc2ccccc2c2oc(C(=O)NCc3ccc4c(c3)OCO4)cc12	29	70	i	i	-2	x	54	56
COc1cc2c(cc1OC)CSC1C(=O)N(C)C(SC2)C(=O)N1C	1	x	x	x	x	x	x	x
COc1ccc(C(=O)NCc2cccc(Cl)c2)cc1S(=O)(=O)N1CCOCC1	-13	0	x	x	2	-5	x	x
Cc1onc(-c2ccccc2Cl)c1C(=O)Nc1nc2c(s1)CCCC2	-31	82*	i	i	5	6	86*	-41
Cc1ccn2c(NC3CCCC3)c(-c3ccccn3)nc2c1	-7	69	i	i	-1	-1	9	-42
C[C@H](O)[C@@H]1CN2CCc3c([nH]c4c(-c5ccc6c(c5)OCO6)cccc34)[C@@H]2C[C@@H]1N(C)C(=O)Nc1ccccc1	-25	x	x	x	x	x	x	x
CCCNC(=O)CSCc1nc(-c2ccc(SC)cc2)oc1C	-5	82*	i	i	1	-5	78*	79*
CC(C)N1CCc2c(sc(NC(=O)c3cc(-c4cccs4)nc4ccccc34)c2C(N)=O)C1	x	-15	i	i	1	x	x	x
Oc1[nH]c2ccccc2c1N=NC(=S)N1CCOCC1	x	101*	i	i	-5	x	75*	38
O=C1NC[C@H](c2ccccc2)OC(=O)[C@@H](Cc2ccc(F)cc2)CC/C=C/C[C@H]1CC(=O)N(CCO)Cc1ccccc1	19	49	x	x	x	-8	37	31
Cc1nc2ccccc2n1CCOc1ccccc1	3	-11	i	i	-1	-11	x	x
COc1ccc(CNCC#Cc2ccccc2)cc1	-21	x	x	x	x	x	x	x
CC(C)Nc1nc(NCCOc2ccccc2Cl)c2sc(-c3ccccc3)cc2n1	23	48	x	x	x	-8	18	14
COc1ccc(Cl)cc1Cn1c(C)c(C(=O)NCc2cccc(Cl)c2)sc1=O	18	76*	x	x	x	-5	75*	4
SMILES	NR2F2 inh	NR2E3 ag-1	CHT allo act	CHT block	NR2E3 ag-2	GalR3 antag	NR2E3 ag confirm	GAL4-VP16 luc
Cc1ccccc1C(=O)NC1CCCCN(Cc2cccc(Cl)c2)C1=O (stereo not given)	22	x	x	x	x	x	x	x
Oc1[nH]c2ccc(Br)cc2c1N=NC(=S)N1CCOCC1	36	98*	i	i	1	13*	90*	44
CC(=O)NC(c1ccccc1)c1cc([N+](=O)[O-])c2cccnc2c1O (stereo not given)	-7	57	i	i	-8	1	94*	31
Cc1n[nH]c(C)c1S(=O)(=O)NCCc1ccccc1	-4	x	x	x	x	x	x	x
COC(=O)[C@]12C[C@H](CC(=O)N3CCOCC3)C(=O)N(Cc3cccc4ccccc34)C1=C[C@H](C(C)C)O[C@@H]2C1CC1	-15	x	x	x	x	x	x	x
Cc1[nH]n2c(=O)cc(C(C)(C)C)nc2c1-c1ccccc1	12	51	i	i	6	2	100*	96*
O=C1c2cc([N+](=O)[O-])ccc2-c2cc(Br)c(N=C(NO)C(F)(F)F)cc21	-10	101*	x	x	x	-3	97*	61
Cc1c(CC(=O)NCCC(=O)O)c(=O)oc2cc3oc4c(c3cc12)CCCC4	-24	-10	i	i	2	-10	x	x
COC(=O)[C@]12C[C@H](CC(=O)NCc3cccs3)C(=O)N(Cc3ccco3)C1=C[C@H](C(C)(C)C)O[C@@H]2C	-8	x	x	x	x	x	x	x
c1nc(NCC2CCCC2)c2cc(-c3ccc4c(c3)OCO4)ccc2n1	-2	x	x	x	x	x	x	x
Cc1ccc(C(=O)C2CCN(C(=O)c3ccc(C)cc3)CC2)cc1	-1	55	i	i	-2	-10	32	27
O=[N+]([O-])c1ccc(NC(=S)NCCc2ccc(F)cc2)cc1	-12	63	i	i	-3	-7	77*	48
CCOC(=O)N1CCN(C(=O)CSc2ccc3nnc(-c4ccccn4)n3n2)CC1	19	-38	i	i	0	-10	x	x
CCN(CC)c1ccc(C=NNC(=O)c2cc(-c3ccc(C)c(C)c3)n[nH]2)c(O)c1	-34	x	x	x	x	x	x	x
Cc1ccc2[nH]c3c(c2c1)CCCC3NC(=O)CCl (stereo not given)	x	88*	i	i	1	x	89*	72*
COc1cc2c(cc1OC)C(c1cccs1)N(C(=O)c1ccncc1)CC2 (stereo not given)	-5	-7	i	i	3	-9	x	x
